Data as given in ChEMBL document CHEMBL3585281, “Antibacterial Labdane Diterpenoids from Vitex vestita” (2015).

Tests used:
Assay type in all cases: functional
Bacillus cereus [1] = assay: Antibacterial activity against Bacillus cereus N190 after 18 hrs by agar dilution method
Procedure, shortened: (§1)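 Agar-dilution MIC against Gram-positive strains. Compounds in DMSO, geometric dilutions giving final 100−0.75 mg/L in Mueller Hinton agar. Strains grown 18 h at 37 °C in trypticase soy broth, diluted in sterile water, spotted by Steers inoculator (about 1000 UFC/spot). Plates incubated 18 h at 37 °C; DMSO blank; ofloxacin positive control. MIC = lowest concentration with no visible growth.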

[2] = tested on: Staphylococcus epidermidis; assay: Antibacterial activity against Staphylococcus epidermidis CIP 53124 after 18 hrs by agar dilution method; procedure, shortened: as §1
Staphylococcus aureus [3] = assay: Antibacterial activity against Staphylococcus aureus ATCC 9144 oxford after 18 hrs by agar dilution method; procedure, shortened: as §1
Enterococcus gallinarum [4] = assay: Antibacterial activity against Enterococcus gallinarum N492 after 18 hrs by agar dilution method; procedure, shortened: as §1
Staphylococcus aureus [5] = assay: Antibacterial activity against Staphylococcus aureus CRBIP 2121 after 18 hrs by agar dilution method; procedure, shortened: as §1
[6] = tested on: Staphylococcus saprophyticus; assay: Antibacterial activity against Staphylococcus saprophyticus CIP 76125 after 18 hrs by agar dilution method; procedure, shortened: as §1
[7] = tested on: Staphylococcus saprophyticus; assay: Antibacterial activity against Staphylococcus saprophyticus E260 after 18 hrs by agar dilution method; procedure, shortened: as §1
Enterococcus gallinarum [8] = assay: Antibacterial activity against Enterococcus gallinarum N489 after 18 hrs by agar dilution method; procedure, shortened: as §1
Enterococcus faecalis [9] = assay: Antibacterial activity against Enterococcus faecalis N520 after 18 hrs by agar dilution method; procedure, shortened: as §1
Bacillus spizizenii = assay: Antibacterial activity against Bacillus subtilis ATCC 6633 after 18 hrs by agar dilution method; procedure, shortened: as §1
Enterococcus faecium [10] = assay: Antibacterial activity against Enterococcus faecium CIP 107387 after 18 hrs by agar dilution method; procedure, shortened: as §1
Enterococcus faecalis [11] = assay: Antibacterial activity against Enterococcus faecalis N491 after 18 hrs by agar dilution method; procedure, shortened: as §1
Staphylococcus aureus [12] = assay: Antibacterial activity against Staphylococcus aureus CIP 53154 after 18 hrs by agar dilution method; procedure, shortened: as §1
Enterococcus faecalis [13] = assay: Antibacterial activity against Enterococcus faecalis CIP 103214 after 18 hrs by agar dilution method; procedure, shortened: as §1
Listeria monocytogenes [14] = assay: Antibacterial activity against Listeria monocytogenes N783 after 18 hrs by agar dilution method; procedure, shortened: as §1
Enterococcus durans = assay: Antibacterial activity against Enterococcus durans CIP 104999 after 18 hrs by agar dilution method; procedure, shortened: as §1
[15] = tested on: Staphylococcus haemolyticus; assay: Antibacterial activity against Staphylococcus haemolyticus CIP 8156 after 18 hrs by agar dilution method; procedure, shortened: as §1
Bacillus cereus [16] = assay: Antibacterial activity against Bacillus cereus CIP 6624 after 18 hrs by agar dilution method; procedure, shortened: as §1
[17] = tested on: Enterococcus casseliflavus; assay: Antibacterial activity against Enterococcus casseliflavus CIP 103018 after 18 hrs by agar dilution method; procedure, shortened: as §1
Enterococcus faecium [18] = assay: Antibacterial activity against Enterococcus faecium N490 after 18 hrs by agar dilution method; procedure, shortened: as §1
Enterococcus gallinarum [19] = assay: Antibacterial activity against Enterococcus gallinarum CIP 105985 after 18 hrs by agar dilution method; procedure, shortened: as §1
Staphylococcus aureus [20] = assay: Antibacterial activity against Staphylococcus aureus CIP 483 after 18 hrs by agar dilution method; procedure, shortened: as §1
Listeria monocytogenes [21] = assay: Antibacterial activity against Listeria monocytogenes N851 after 18 hrs by agar dilution method; procedure, shortened: as §1
Mammaliicoccus sciuri = assay: Antibacterial activity against Staphylococcus sciuri N993 after 18 hrs by agar dilution method; procedure, shortened: as §1
Enterococcus faecium [22] = assay: Antibacterial activity against Enterococcus faecium N733 after 18 hrs by agar dilution method; procedure, shortened: as §1
Enterococcus hirae = assay: Antibacterial activity against Enterococcus hirae CIP 5855 after 18 hrs by agar dilution method; procedure, shortened: as §1
Staphylococcus aureus [23] = assay: Antibacterial activity against Staphylococcus aureus ATCC 25923 after 18 hrs by agar dilution method; procedure, shortened: as §1
Enterococcus faecalis [24] = assay: Antibacterial activity against Enterococcus faecalis N518 after 18 hrs by agar dilution method; procedure, shortened: as §1
Listeria monocytogenes [25] = assay: Antibacterial activity against Listeria monocytogenes N836 after 18 hrs by agar dilution method; procedure, shortened: as §1
Bacillus cereus [26] = assay: Antibacterial activity against Bacillus cereus N349 after 18 hrs by agar dilution method; procedure, shortened: as §1
Listeria innocua = assay: Antibacterial activity against Listeria innocua E044 after 18 hrs by agar dilution method; procedure, shortened: as §1
[27] = tested on: Enterococcus casseliflavus; assay: Antibacterial activity against Enterococcus casseliflavus N487 after 18 hrs by agar dilution method; procedure, shortened: as §1
Staphylococcus aureus [28] = assay: Antibacterial activity against Staphylococcus aureus CIP 7625 after 18 hrs by agar dilution method; procedure, shortened: as §1
Staphylococcus aureus [29] = assay: Antibacterial activity against Staphylococcus aureus CIP 53156 after 18 hrs by agar dilution method; procedure, shortened: as §1
Enterococcus avium = assay: Antibacterial activity against Enterococcus avium CIP 104053 after 18 hrs by agar dilution method; procedure, shortened: as §1
[30] = tested on: Staphylococcus lugdunensis; assay: Antibacterial activity against Staphylococcus lugdunensis ATCC 43809 after 18 hrs by agar dilution method; procedure, shortened: as §1
Staphylococcus aureus [31] = assay: Antibacterial activity against Staphylococcus aureus CIP 5710 after 18 hrs by agar dilution method; procedure, shortened: as §1
Listeria monocytogenes [32] = assay: Antibacterial activity against Listeria monocytogenes CIP 103575 after 18 hrs by agar dilution method; procedure, shortened: as §1
Enterococcus faecium [33] = assay: Antibacterial activity against Enterococcus faecium CIP 103014 after 18 hrs by agar dilution method; procedure, shortened: as §1
Streptococcus agalactiae = assay: Antibacterial activity against Streptococcus agalactiae CIP 103227 after 18 hrs by agar dilution method; procedure, shortened: as §1
Enterococcus faecalis [34] = assay: Antibacterial activity against Enterococcus faecalis CIP 104676 after 18 hrs by agar dilution method; procedure, shortened: as §1
Corynebacterium striatum = assay: Antibacterial activity against Corynebacterium striatum N840 after 18 hrs by agar dilution method; procedure, shortened: as §1
Enterococcus faecium [35] = assay: Antibacterial activity against Enterococcus faecium N507 after 18 hrs by agar dilution method; procedure, shortened: as §1
[36] = tested on: Staphylococcus intermedius; assay: Antibacterial activity against Staphylococcus intermedius N987 after 18 hrs by agar dilution method; procedure, shortened: as §1
Bacillus cereus [37] = assay: Antibacterial activity against Bacillus cereus N258 after 18 hrs by agar dilution method; procedure, shortened: as §1
Enterococcus faecium [38] = assay: Antibacterial activity against Enterococcus faecium N823 after 18 hrs by agar dilution method; procedure, shortened: as §1

Measured: MIC

CC1(C)S[C@@H]2[C@H](NC(=O)[C@H](N)c3ccc(O)cc3)C(=O)N2[C@H]1C(=O)O [AMOXICILLIN]
> 350 µM: Enterococcus faecium [22]; N733, 18 h
350 µM: Corynebacterium striatum; N840, 18 h | Enterococcus faecium [35]; N507, 18 h | Enterococcus faecium [38]; N823, 18 h
175 µM: Staphylococcus aureus [5]; CRBIP 2121, 18 h | Enterococcus faecium [10]; CIP 107387, 18 h
3 µM: Enterococcus faecalis [9]; N520, 18 h
11 µM: Bacillus cereus [16]; CIP 6624, 18 h | Bacillus cereus [26]; N349, 18 h | Bacillus cereus [37]; N258, 18 h
≤ 0.2 µM: [2]; CIP 53124, 18 h | Staphylococcus aureus [3] | Bacillus spizizenii; ATCC 6633, 18 h | [15]; CIP 8156, 18 h | Staphylococcus aureus [29]; CIP 53156, 18 h | Streptococcus agalactiae; ATCC 13813, 18 h
0.7 µM: Enterococcus gallinarum [4]; N492, 18 h | [6]; CIP 76125, 18 h | [7]; E260, 18 h | Enterococcus gallinarum [8]; N489, 18 h | Enterococcus faecalis [11]; N491, 18 h | Listeria monocytogenes [14]; N783, 18 h | [17]; CIP 103018, 18 h | Listeria monocytogenes [21]; N851, 18 h | Mammaliicoccus sciuri; N993, 18 h | Enterococcus faecalis [24]; N518, 18 h | Listeria monocytogenes [25]; N836, 18 h | Listeria innocua; E044, 18 h | [27]; N487, 18 h | Enterococcus avium; CIP 104053, 18 h | [30]; ATCC 43809, 18 h | Staphylococcus aureus [31]; CIP 5710, 18 h | Listeria monocytogenes [32]; CIP 103575, 18 h | Enterococcus faecium [33]; CIP 103014, 18 h
0.3 µM: Staphylococcus aureus [12]; CIP 53154, 18 h | Staphylococcus aureus [20]; CIP 483, 18 h | Staphylococcus aureus [23]; ATCC 25923, 18 h | Staphylococcus aureus [28]; CIP 7625, 18 h
44 µM: Bacillus cereus [1]; N190, 18 h
1.4 µM: Enterococcus faecalis [13]; CIP 103214, 18 h | Enterococcus durans; CIP 104999, 18 h | Enterococcus gallinarum [19]; CIP 105985, 18 h | Enterococcus hirae; CIP 5855, 18 h | Enterococcus faecalis [34]; CIP 104676, 18 h
22 µM: Enterococcus faecium [18]; N490, 18 h
88 µM: [36]; N987, 18 h

GENTAMICIN
139 µM: [36]
1 µM: Bacillus cereus [1] | Listeria monocytogenes [14] | Bacillus cereus [16] | Staphylococcus aureus [20] | Listeria monocytogenes [21] | Staphylococcus aureus [23] | Listeria monocytogenes [25] | Listeria innocua | Staphylococcus aureus [28] | Staphylococcus aureus [29] | Staphylococcus aureus [31] | Listeria monocytogenes [32]
9 µM: [17] | [27]
> 278 µM: Staphylococcus aureus [5] | Enterococcus faecalis [9] | Enterococcus faecium [10] | Enterococcus faecalis [11] | Enterococcus faecium [18] | Enterococcus faecium [22] | Enterococcus faecalis [34] | Corynebacterium striatum | Enterococcus faecium [35] | Enterococcus faecium [38]
17 µM: Enterococcus gallinarum [4] | Enterococcus durans | Enterococcus gallinarum [19] | Enterococcus faecium [33]
35 µM: Enterococcus faecalis [13] | Enterococcus hirae
2 µM: Bacillus cereus [26] | Enterococcus avium | Streptococcus agalactiae; ATCC 13813 | Bacillus cereus [37]
0.5 µM: [2] | Staphylococcus aureus [3] | [30]
4 µM: Enterococcus gallinarum [8] | Staphylococcus aureus [12]
0.3 µM: [6] | Bacillus spizizenii
70 µM: Enterococcus faecalis [24]
< 0.14 µM: [7] | [15] | Mammaliicoccus sciuri
